Active and inactive are the calls of the source.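 Rule for the calls: active = duplicate-averaged activation above buffer control mean plus 5 SD of those controls; inactive = the rest.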

The nature of this assay: thallium flux activation in parental CHO cells, counter-screen for KCNQ1 potentiator project (AID 493006).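 For activation: fluorescence ratio of max minus min over baseline after K+ and Tl+ depolarization.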 The following applies: parental CHO-K1 cells, FluxOR thallium flux, at 10 µM; hits give high values. The procedure, abridged: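 Assay system: parental CHO-K1 cells lacking KCNQ1, loaded with FluxOR thallium dye; timing: dye 90 min RT, compound 20 min RT; signal: kinetic thallium-flux fluorescence; repeats: duplicate wells per compound, percent values averaged; benchmarks: buffer and R-L3 controls; reagent: Potassium/thallium depolarization pulse; read-out: fluorescence change ratio scaled 0% buffer, 100% R-L3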
As to `CCCn1c(=S)[nH]c2ccc(C(F)(F)F)cc21`, the activation is 158% (active).
For the compound `Oc1ccc(C[C@@H]2CNCCN2CCc2cc(C(F)(F)F)cc(C(F)(F)F)c2)cc1`, the result was inactive.
On the same count and under the same terms, the entry for `O=[N+]([O-])c1ccc(Nc2ccc(Cl)cc2)nc1` is “inactive”; for `CCCC(=O)N1CCN(Cc2nc3cc([N+](=O)[O-])ccc3n2C)CC1` it is “inactive”; for `COc1ccc(C)cc1-n1c(C)cc(C=O)c1C` it is “inactive”.
Turning to `CCCCCC/C(C)=C1/SC(=S)NC1=O`, the activation is 752% (active).
With `O=C(NNC(=O)c1ccc(Cl)c(Cl)c1)c1ccncc1`, the outcome was inactive.
Still for that read-out and setting: the entry for `CN(C)c1ccc(-c2nn3c(-c4ccccc4Cl)nnc3s2)cc1` is “inactive”.
For the compound `CC(C)OC(=O)c1c(NS(=O)(=O)c2ccccc2)sc2c1CCCC2`, the activation is 262% (active).
Turning to `COC(=O)c1cn(NC(=O)Cc2ccc(Cl)c(Cl)c2)c(=O)c2ccccc12`, the outcome was inactive.
On to `Oc1c(N=NC(=S)Nc2ccccc2F)c2ccccc2n1Cc1ccccc1`, for which the activation was 143% (active).
Still for that read-out and setting: as for `O=C(NCc1ccccn1)c1ccc(COc2ccc(Cl)cc2)o1`, the figure is 138% (active).
Regarding `Cc1ccnc(NC(=O)CNC(=O)c2ccc3c(c2)OCO3)c1`, the result was inactive.
Still for that read-out and setting: the entry for `CC1=CC(=O)C=C(C)C1=NOS(=O)(=O)c1ccccc1` is “inactive”.
In the case of `COCCCn1c(=S)[nH]c2c(sc3ccccc32)c1=O`, the activation is 176% (active).
Take `O=C1/C(=C/c2cccc(F)c2)SC(=S)N1NS(=O)(=O)c1ccccc1`: the activation was 146% (active).
On to `COc1cc(OC)cc(C(=O)NNC(=O)C(=O)Nc2cc(OC)c(Cl)cc2OC)c1`, for which the activation is 202% (active).
On to `Cc1cccc(C(=O)Nc2ccccc2C(=O)NCc2cccnc2)c1`, for which the outcome was inactive.

Source of the values: PubChem BioAssay.
